Data from ChEMBL document CHEMBL1138479, “Synthesis and antiplasmodial activity of aminoalkylamino-substituted neocryptolepine derivatives” (J Med Chem, 2009).

Target: Nucleic Acid
Assay: Binding affinity to DNA assessed as intercalation after 24 hrs by DNA-methyl green assay
Format: nucleic-acid assay
Details: not given; call rule not given here
Method in brief: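 DNA-methyl green reagent (20 mg in 100 mL 0.05 M Tris HCl pH 7.5 with 7.5 mM MgSO4, stirred 24 h at 37 °C) was added to dried compound. A620 was read at 0 and after 24 h at 25 °C. […] Cryptolepine was the positive control.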
Work on Cn1c2nc3ccccc3c-2c(N2CCN(CCO)CC2)c2cc(Cl)ccc21 yielded an IC50 of 376 µM.
In the case of Cn1c2nc3ccccc3c-2c(NCCN2CCOCC2)c2cc(Cl)ccc21, the IC50 is reported as 118 µM.
Cn1c2nc3cc(Cl)ccc3c-2cc2ccccc21 gave an IC50 greater than 1000 µM.
Molecule Cn1c2nc3ccc(Cl)cc3c-2cc2ccccc21 has an IC50 greater than 1000 µM.
With Cn1c2nc3ccccc3c-2cc2cc(Cl)ccc21 the IC50 was greater than 1000 µM.
For CN1CCN(c2c3c4ccccc4nc-3n(C)c3ccc(Cl)cc23)CC1, the IC50 was 358 µM.
For OCCN1CCN(c2c3cc(Cl)ccc3nc3[nH]c4ccccc4c23)CC1, the IC50 was greater than 1000 µM.
For Clc1ccc2nc3[nH]c4ccccc4c3c(Cl)c2c1, the IC50 was greater than 1000 µM.
CCN(CC)CCCC(C)Nc1c2c3ccccc3nc-2n(C)c2cc(Cl)ccc12 (stereo not drawn) showed an IC50 of 248 µM.
With CCN1CCCC1CNc1c2c3ccccc3nc-2n(C)c2ccc(Cl)cc12 (stereo not drawn) the IC50 was 645 µM.
In the case of CCN(CC)CCCC(C)Nc1c2c3ccccc3nc-2n(C)c2ccccc12 (stereo not drawn), the IC50 is reported as 312 µM.
For Cn1c2nc3ccccc3c-2cc2cc(Br)ccc21, the IC50 was greater than 400 µM.
Molecule Cn1c2nc3ccccc3c-2c(NCCN2CCCC2)c2cc(Cl)ccc21 has an IC50 of 186 µM.
CCN(CC)CCCC(C)Nc1c2c3ccccc3nc-2n(C)c2cccc(Cl)c12 (stereo not drawn) gave an IC50 greater than 1000 µM.

Target: T1, Histidine-rich protein PFHRP-II (Plasmodium falciparum, UniProt P05227)
T1 sequence (P05227 whole entry): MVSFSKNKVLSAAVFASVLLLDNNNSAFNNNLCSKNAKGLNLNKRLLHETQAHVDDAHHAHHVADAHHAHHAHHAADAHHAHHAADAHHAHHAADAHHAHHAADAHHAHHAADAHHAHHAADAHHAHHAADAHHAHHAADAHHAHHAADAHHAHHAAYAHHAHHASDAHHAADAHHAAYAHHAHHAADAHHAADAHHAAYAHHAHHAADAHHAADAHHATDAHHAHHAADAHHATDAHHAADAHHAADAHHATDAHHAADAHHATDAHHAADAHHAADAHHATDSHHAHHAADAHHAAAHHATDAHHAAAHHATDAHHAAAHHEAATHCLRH
Assay: Inhibition of beta-hematin formation after 18 hrs by microtiter plate assay
Format: functional
Details: not given
For Cn1c2nc3ccccc3c-2cc2ccccc21 [NEOCRYPTOLEPINE], the IC50 was 5.97 milliequivalent.
Molecule Cn1c2nc3ccccc3c-2c(Cl)c2ccc(Cl)cc21 has an IC50 of 1.14 milliequivalent.
Cn1c2nc3cc(Cl)ccc3c-2cc2ccccc21 gave an IC50 of 1.55 milliequivalent.
Molecule Cn1c2nc3ccc(Cl)cc3c-2cc2ccccc21 has an IC50 of 1.23 milliequivalent.
Cn1c2nc3ccccc3c-2cc2cc(Cl)ccc21 showed an IC50 of 1.31 milliequivalent.
Molecule OCCN1CCN(c2c3cc(Cl)ccc3nc3[nH]c4ccccc4c23)CC1 has an IC50 of 2 milliequivalent.
Work on CCN(CC)CCCC(C)Nc1c2c3ccccc3nc-2n(C)c2cc(Cl)ccc12 (stereo not drawn) yielded an IC50 of 5.25 milliequivalent.
Work on CCN(CC)CCCC(C)Nc1c2c3ccccc3nc-2n(C)c2ccccc12 (stereo not drawn) yielded an IC50 of 4.11 milliequivalent.
Work on Cn1c2nc3ccccc3c-2cc2cc(Br)ccc21 yielded an IC50 of 1.77 milliequivalent.

Test system: MRC5
Assay: Cytotoxicity against human MRC5 cells
Format: cell-based
Details: not given
Method in brief: (§1)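 MRC-5 SV2 fibroblasts were kept in MEM with 20 mM L-glutamine and 5% FCS at 37 °C, 5% CO2. Cells were seeded at 10⁴/well onto prediluted compounds and incubated 72 h. Viability was read fluorimetrically after resazurin addition.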
Cn1c2nc3ccccc3c-2cc2cc(Br)ccc21 showed an IC50 greater than 32 µM.

Test system: not listed separately
Assay: Selectivity index, ratio of IC50 for human MRC5 SV2 cells to IC50 for chloroquine-sensitive Plasmodium falciparum Ghana
Format: toxicity, cell-based
Details: read-out: Ratio IC50
Cn1c2nc3ccccc3c-2cc2ccccc21 [NEOCRYPTOLEPINE] showed a selectivity ratio of 0.4.
In the case of Cn1c2nc3ccccc3c-2c(Cl)c2ccc(Cl)cc21, the selectivity ratio is reported as less than 0.4.
Molecule Cn1c2nc3ccccc3c-2c(Cl)c2ccccc21 [11-CHLORONEOCRYPTOLEPINE] has a selectivity ratio of less than 0.08.
With Cn1c2nc3ccccc3c-2c(N2CCN(CCO)CC2)c2cc(Cl)ccc21 the selectivity ratio was 0.4.
Work on Cn1c2nc3ccccc3c-2c(NCCN2CCOCC2)c2cc(Cl)ccc21 yielded a selectivity ratio of 0.5.
With CCN(CC)CCCC(C)Nc1ccc2cc3c4ccccc4nc-3n(C)c2c1 (stereo not drawn) the selectivity ratio was 1070.
In the case of Cn1c2nc3ccccc3c-2cc2ccc(Cl)cc21, the selectivity ratio is reported as 0.5.
Molecule Cn1c2nc3ccc(Cl)cc3c-2cc2ccccc21 has a selectivity ratio greater than 2.
Cn1c2nc3ccccc3c-2cc2cc(Cl)ccc21 showed a selectivity ratio greater than 1.
Molecule CN1CCN(c2c3c4ccccc4nc-3n(C)c3ccc(Cl)cc23)CC1 has a selectivity ratio of 0.5.
Work on OCCN1CCN(c2c3cc(Cl)ccc3nc3[nH]c4ccccc4c23)CC1 yielded a selectivity ratio of 0.9.
Molecule CCN(CC)CCCC(C)Nc1c2c3ccccc3nc-2n(C)c2cc(Cl)ccc12 (stereo not drawn) has a selectivity ratio of 108.
CCN1CCCC1CNc1c2c3ccccc3nc-2n(C)c2ccc(Cl)cc12 (stereo not drawn) showed a selectivity ratio greater than 2.
In the case of CCN(CC)CCCC(C)Nc1c2c3ccccc3nc-2n(C)c2ccccc12 (stereo not drawn), the selectivity ratio is reported as 32.
In the case of Cn1c2nc3ccccc3c-2cc2cc(Br)ccc21, the selectivity ratio is reported as greater than 5.
In the case of CCN(CC)CCCC(C)Nc1c2c3ccccc3nc-2n(C)c2cccc(Cl)c12 (stereo not drawn), the selectivity ratio is reported as 60.

Test system: not listed separately
Assay: Cytotoxicity against human MRC5 SV2 cells after 72 hrs by resazurin-based fluorometric assay
Format: cell-based
Details: MRC5, 72 h
Method in brief: as §1
Cn1c2nc3ccccc3c-2cc2ccccc21 [NEOCRYPTOLEPINE] gave an IC50 of 11 µM.
Cn1c2nc3ccccc3c-2c(Cl)c2ccc(Cl)cc21 showed an IC50 of 27 µM.
For Cn1c2nc3ccccc3c-2c(Cl)c2ccccc21 [11-CHLORONEOCRYPTOLEPINE], the IC50 was 5 µM.
Molecule Cn1c2nc3ccccc3c-2c(N2CCN(CCO)CC2)c2cc(Cl)ccc21 has an IC50 of 0.82 µM.
Molecule Cn1c2nc3ccccc3c-2c(NCCN2CCOCC2)c2cc(Cl)ccc21 has an IC50 of 0.37 µM.
With Cn1c2nc3cc(Cl)ccc3c-2cc2ccccc21 the IC50 was greater than 64 µM.
CCN(CC)CCCC(C)Nc1ccc2cc3c4ccccc4nc-3n(C)c2c1 (stereo not drawn) gave an IC50 of 16 µM.
In the case of Cn1c2nc3ccccc3c-2cc2ccc(Cl)cc21, the IC50 is reported as 21 µM.
In the case of Cn1c2nc3ccc(Cl)cc3c-2cc2ccccc21, the IC50 is reported as greater than 64 µM.
Work on Cn1c2nc3ccccc3c-2cc2cc(Cl)ccc21 yielded an IC50 greater than 64 µM.
In the case of CN1CCN(c2c3c4ccccc4nc-3n(C)c3ccc(Cl)cc23)CC1, the IC50 is reported as 1 µM.
OCCN1CCN(c2c3cc(Cl)ccc3nc3[nH]c4ccccc4c23)CC1 gave an IC50 of 2 µM.
With Clc1ccc2nc3[nH]c4ccccc4c3c(Cl)c2c1 the IC50 was greater than 64 µM.
CCN(CC)CCCC(C)Nc1c2c3ccccc3nc-2n(C)c2cc(Cl)ccc12 (stereo not drawn) gave an IC50 of 14 µM.
CCN1CCCC1CNc1c2c3ccccc3nc-2n(C)c2ccc(Cl)cc12 (stereo not drawn) gave an IC50 of 0.4 µM.
Work on CCN(CC)CCCC(C)Nc1c2c3ccccc3nc-2n(C)c2ccccc12 (stereo not drawn) yielded an IC50 of 20 µM.
In the case of Cn1c2nc3ccccc3c-2cc2cc(Br)ccc21, the IC50 is reported as greater than 32 µM.
Work on Cn1c2nc3ccccc3c-2c(NCCN2CCCC2)c2cc(Cl)ccc21 yielded an IC50 of less than 0.25 µM.
In the case of CCN(CC)CCCC(C)Nc1c2c3ccccc3nc-2n(C)c2cccc(Cl)c12 (stereo not drawn), the IC50 is reported as 21 µM.

Target: T1, Histidine-rich protein PFHRP-II
Assay: (§2) Inhibition of beta-hematin formation at 5 milliequivalent after 18 hrs by microtiter plate assay
Format: functional
Details: not given
With Cn1c2nc3ccccc3c-2c(N2CCN(CCO)CC2)c2cc(Cl)ccc21 the IC50 was “Not Active”.
In the case of Cn1c2nc3ccccc3c-2c(NCCN2CCOCC2)c2cc(Cl)ccc21, the IC50 is reported as “Not Active”.
In the case of CN1CCN(c2c3c4ccccc4nc-3n(C)c3ccc(Cl)cc23)CC1, the IC50 is reported as “Not Active”.
With Clc1ccc2nc3[nH]c4ccccc4c3c(Cl)c2c1 the IC50 was “Not Active”.
In the case of CCN1CCCC1CNc1c2c3ccccc3nc-2n(C)c2ccc(Cl)cc12 (stereo not drawn), the IC50 is reported as “Not Active”.
For Cn1c2nc3ccccc3c-2c(NCCN2CCCC2)c2cc(Cl)ccc21, the IC50 was “Not Active”.

Target: T2, Histidine-rich protein PFHRP-II (Plasmodium falciparum) (UniProt P05227)
T2 sequence (whole entry): T1 sequence (P05227 whole entry)
Assay: as §2
Format: functional
Details: not given
Work on CCN(CC)CCCC(C)Nc1c2c3ccccc3nc-2n(C)c2cccc(Cl)c12 (stereo not drawn) yielded an inhibition of less than 20%.

Test system: Plasmodium falciparum
Assay: Antiplasmodial activity against chloroquine-sensitive Plasmodium falciparum Ghana in human erythrocytes after 72 hrs by Malstat assay
Format: functional, organism-based
Details: not given
Method in brief: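 P. falciparum Ghana strain grown in human erythrocytes in RPMI-1640 at 37 °C under 3% O2, 4% CO2, 93% N2. Exposure to compounds lasted 72 h. Multiplication was read by Malstat with absorbance at 655 nm, and % growth inhibition was taken against negative blanks.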
With Cn1c2nc3ccccc3c-2c(Cl)c2ccc(Cl)cc21 the IC50 was greater than 64 µM.
In the case of Cn1c2nc3ccccc3c-2c(Cl)c2ccccc21 [11-CHLORONEOCRYPTOLEPINE], the IC50 is reported as greater than 64 µM.
Work on Cn1c2nc3ccccc3c-2c(N2CCN(CCO)CC2)c2cc(Cl)ccc21 yielded an IC50 of 2.28 µM.
In the case of Cn1c2nc3ccccc3c-2c(NCCN2CCOCC2)c2cc(Cl)ccc21, the IC50 is reported as 0.69 µM.
Molecule Cn1c2nc3cc(Cl)ccc3c-2cc2ccccc21 has an IC50 greater than 64 µM.
Molecule CCN(CC)CCCC(C)Nc1ccc2cc3c4ccccc4nc-3n(C)c2c1 (stereo not drawn) has an IC50 of 0.015 µM.
Molecule Cn1c2nc3ccccc3c-2cc2ccc(Cl)cc21 has an IC50 of 41.1 µM.
With Cn1c2nc3ccc(Cl)cc3c-2cc2ccccc21 the IC50 was 29 µM.
Cn1c2nc3ccccc3c-2cc2cc(Cl)ccc21 gave an IC50 of 52 µM.
In the case of CN1CCN(c2c3c4ccccc4nc-3n(C)c3ccc(Cl)cc23)CC1, the IC50 is reported as 2.1 µM.
In the case of OCCN1CCN(c2c3cc(Cl)ccc3nc3[nH]c4ccccc4c23)CC1, the IC50 is reported as 2.34 µM.
For Clc1ccc2nc3[nH]c4ccccc4c3c(Cl)c2c1, the IC50 was greater than 64 µM.
Molecule CCN(CC)CCCC(C)Nc1c2c3ccccc3nc-2n(C)c2cc(Cl)ccc12 (stereo not drawn) has an IC50 of 0.13 µM.
With CCN1CCCC1CNc1c2c3ccccc3nc-2n(C)c2ccc(Cl)cc12 (stereo not drawn) the IC50 was less than 0.25 µM.
With CCN(CC)CCCC(C)Nc1c2c3ccccc3nc-2n(C)c2ccccc12 (stereo not drawn) the IC50 was 0.62 µM.
Cn1c2nc3ccccc3c-2c(NCCN2CCCC2)c2cc(Cl)ccc21 showed an IC50 of less than 0.25 µM.
With CCN(CC)CCCC(C)Nc1c2c3ccccc3nc-2n(C)c2cccc(Cl)c12 (stereo not drawn) the IC50 was 0.35 µM.
